Source: ChEMBL document CHEMBL2331551, “TOPS-MODE model of multiplexing neuroprotective effects of drugs and experimental-theoretic study of new 1,3-rasagiline derivatives potentially useful in neurodegenerative diseases” (2013)

Assays:
Type in all cases: functional, Neuron
[1] = Neuroprotection in Sprague-Dawley rat embryonic motor cortex neurons assessed as protection against 100 uM H2O2-induced neuronal death at 5 uM by MTT method
Summary of the method: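 Primary neurons cultured from embryonic day-19 Sprague-Dawley rat motor cortex. Cells were exposed to compound in the presence of H2O2 as the neurotoxic insult. Viability was read as MTT reduction, which reflects mitochondrial integrity and function and indicates the number of viable cells. Protection is given as mean ± SEM of at least three independent experiments.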

[2] = Neuroprotection in Sprague-Dawley rat embryonic motor cortex neurons at 5 uM by MTT method
Summary of the method: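 Cultured neurons from embryonic day-19 Sprague-Dawley rat motor cortex, with compound alone and no neurotoxic agent added. Viability measured by MTT reduction, read as mitochondrial functional activity and number of cells present in culture. Neuroprotection expressed as % (NP), mean ± SEM of at least three independent experiments.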

[3] = Neuroprotection in Sprague-Dawley rat embryonic motor cortex neurons assessed as protection against 100 uM glutamate-induced excitotoxicity at 5 uM by MTT method
Summary of the method: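 Primary cultures of motor cortex neurons from 19-day Sprague-Dawley rat embryos, challenged with glutamate as neurotoxic agent alongside the compound. Cell viability read by MTT reduction, taken as mitochondrial integrity and functional activity, reflecting the number of viable cells. Neuroprotection (NP) reported in %, as mean ± SEM from at least three independent experiments.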

Structure (SMILES) | Activity [1] | Activity [2] | Activity [3]
C#CCN[C@@H]1C[C@@H](O)c2ccccc21 | 14.5% | 23.4% | 15.2%
C#CCN(CC#C)[C@@H]1C[C@@H](OC(=O)c2ccccc2)c2ccccc21 | -5.8% | 6.9% | -1.3%
C#CCN(CC#C)[C@@H]1C[C@H](OC(=O)c2ccccc2)c2ccccc21 | 16.4% | -5.1% | 1.6%
C#CCN[C@@H]1C[C@H](O)c2ccccc21 | 46.2% | 0% | 0%
C#CCN(CC#C)[C@@H]1C[C@@H](OC(C)=O)c2ccccc21 | 12.3% | 0% | -0.5%
C#CCN(CC#C)[C@@H]1C[C@H](OC(C)=O)c2ccccc21 | 18.2% | 0% | -1.5%
C#CCN(CC#C)[C@@H]1C[C@@H](O)c2ccccc21 | 19.6% | -1% | -0.5%
C#CCN(CC#C)[C@@H]1C[C@H](O)c2ccccc21 | 17.8% | -5% | 0%
